FID counter = compounds displacing fluorescent DNA intercalator, primary screen, artefact control for HCV NS3 helicase inhibitor project, biochemical, FID fluorescence; inhibition, % at 7.9 µM; DNA fluorescent intercalator displacement; 290,000 compounds, 0.17% hits; in the data active = inhibition above about 37%;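 also: higher means more ethidium bromide displaced from hairpin DNA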
SR-BI DiI inh = inhibitors of SR-BI mediated HDL lipid uptake, primary screen, ldlA[mSR-BI] cells, fluorescence, single point. ldlA[mSR-BI] CHO cells, DiI-HDL uptake fluorescence, 3 h. 320,000 compounds, 0.96% hits. inhibition, % at 12.5 µM;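 active = mean replicate inhibition of at least 70% and a set share of replicates each scoring 70 or more; inconclusive = meets just one of the two criteria; inactive = fails both criteria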
Kir21 inh = inhibitors of mouse Kir2.1 inward-rectifier potassium channel; Inward rectifier potassium channel 2 (Mus musculus), P35561; HEK293-Kir2.1, FluxOR thallium flux fluorescence; active compounds read low; B-score at 10 µM; 310,000 compounds, 0.85% hits; AID 1672, 2009;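 active = fluorescence ratio B-score at or below minus 3 SD of library scores, with starting-brightness B-score within 2 SD, cut at about -4.2 in these data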;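 also: channel flux triggered by added potassium and thallium sulfate stimulus; B-score of peak minus minimum fluorescence over baseline after thallium stimulus; more negative B-score means stronger Kir2.1 block with less thallium influx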
TMEM16A act = TMEM16A chloride channel activators or potentiators, primary screen, cell-based, HTS; Anoctamin-1 (Mus musculus), Q8BHY3; HEK293 TMEM16A/YFP-H148Q/I152L, iodide quench fluorescence; active compounds read low; B-score at 10 µM; 340,000 compounds, 0.3% hits;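 active = fluorescence-ratio B-score plate-corrected deviation score at least 3 library SD below zero, with starting fluorescence score within 5 deviations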;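 also: channel opened by trigger with iodide after compound preincubation; score built on the fluorescence ratio of max minus min over baseline; more negative score means more quench and so TMEM16A activation or potentiation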
Target sequence (Q8BHY3 whole entry, looked up): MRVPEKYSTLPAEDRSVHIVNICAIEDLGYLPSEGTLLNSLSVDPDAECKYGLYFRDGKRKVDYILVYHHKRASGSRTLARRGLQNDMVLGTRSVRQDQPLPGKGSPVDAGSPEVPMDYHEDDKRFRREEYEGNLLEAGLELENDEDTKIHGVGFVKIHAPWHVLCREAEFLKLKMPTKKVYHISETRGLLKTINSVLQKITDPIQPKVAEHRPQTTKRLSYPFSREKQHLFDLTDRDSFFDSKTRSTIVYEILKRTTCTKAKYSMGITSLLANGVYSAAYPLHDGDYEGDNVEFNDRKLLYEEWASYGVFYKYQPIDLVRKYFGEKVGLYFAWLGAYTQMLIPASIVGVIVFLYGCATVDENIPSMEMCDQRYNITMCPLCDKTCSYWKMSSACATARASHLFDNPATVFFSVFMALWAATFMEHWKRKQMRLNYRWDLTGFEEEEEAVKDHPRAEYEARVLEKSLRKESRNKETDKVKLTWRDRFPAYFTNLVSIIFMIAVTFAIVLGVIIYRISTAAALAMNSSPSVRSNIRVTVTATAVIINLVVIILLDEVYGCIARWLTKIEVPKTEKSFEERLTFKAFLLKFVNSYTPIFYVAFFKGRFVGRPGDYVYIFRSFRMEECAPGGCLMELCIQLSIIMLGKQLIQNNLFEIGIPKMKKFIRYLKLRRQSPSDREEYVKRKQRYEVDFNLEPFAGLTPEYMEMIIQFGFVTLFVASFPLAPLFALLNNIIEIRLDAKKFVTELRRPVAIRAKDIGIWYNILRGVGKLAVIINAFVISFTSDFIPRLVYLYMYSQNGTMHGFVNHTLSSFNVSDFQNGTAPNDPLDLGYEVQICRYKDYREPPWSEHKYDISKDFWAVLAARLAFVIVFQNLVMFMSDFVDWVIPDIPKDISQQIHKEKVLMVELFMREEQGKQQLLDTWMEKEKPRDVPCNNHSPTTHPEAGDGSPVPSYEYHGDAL
SR-BI uptake up = activators of SR-BI mediated DiI-HDL uptake, primary screen, ldlA[mSR-BI] CHO cells, DiI fluorescence. 3 h; 100 = double the neutral-control signal. activation, % at 12.5 µM. 320,000 compounds, 0.096% hits;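 active = mean replicate activation of at least 60% and every replicate at or above 60%; inconclusive = mean or all-replicate condition met, but not both; inactive = mean below 60% and not all replicates reaching 60%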
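Material: SR-BI-overexpressing, LDLR-lacking CHO cells; schedule: compound exposure 3 h, 37 °C; reagent: DiI-labelled HDL at 10 µg/mL final; technique: bottom-read fluorescence, 550/595 nm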
TMEM16A inh = TMEM16A chloride channel inhibitors, primary screen, cell-based, HTS | Anoctamin-1 (Mus musculus), Q8BHY3 | HEK293 TMEM16A/YFP iodide influx fluorescence, ionomycin | normalized B-score (activity score, 25-100; higher = stronger inhibition) at 10 µM | 310,000 compounds, 1.2% hits;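 active = ratio plate-corrected score three or more library SD toward inhibition, starting fluorescence score within five deviations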;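 also: score derived from kinetic fluorescence span divided by baseline fluorescence per well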
Each line names hits and unclear results; the compound was inactive in the other large screens. A selection: hits, their analogues and other compounds. The true share with any hit is near 3%.

O=C(C1CCCN1S(=O)(=O)c1cccc2nsnc12)N1CCCCC1 (stereo unspecified)	TMEM16A inh 25
COC(=O)c1cc(Cl)nc2ccccc12	none
COc1ccc(NCC(=O)n2c(C)c(C)c3ccccc32)cc1	none
Cc1cc(C)c(S(=O)(=O)Nc2nnc(C(C)C)s2)c(C)c1	none
Cc1ccc(C(=O)Nc2cccc(S(=O)(=O)N3CCCCC3)c2)cc1[N+](=O)[O-]	SR-BI DiI inh inconclusive (no result: FID counter, Kir21 inh, TMEM16A inh)
O=[N+]([O-])c1ccc(O)c(/C=N/n2cnc3ccccc32)c1	TMEM16A inh 25
COc1ccccc1CN1CC(C(=O)NC2(c3ccccc3)CC2)CCC1=O (stereo unspecified)	none
COc1ccc(-c2noc(CCC(=O)NCCCN3CCN(c4ccc(F)cc4)CC3)n2)cc1	none
CCCc1cc(C(=O)OC)c2ccccc2n1	SR-BI uptake up 77
Cc1cccc(C(=O)NNC(=O)c2ccc(-c3ccccc3)cc2)c1	SR-BI DiI inh 79.7
O=C(Nc1ccc(N2CCCC2)cc1)c1cccc(Cl)c1Cl	SR-BI DiI inh 78.8
CCC1C(=O)CC(c2ccc([N+](=O)[O-])cc2)NC1c1ccc([N+](=O)[O-])cc1 (stereo unspecified)	TMEM16A act -5.5
CCC(=O)N1c2ccc(S(=O)(=O)CCC(=O)Nc3nccs3)cc2CC1C (stereo unspecified)	TMEM16A act -8.95
COc1ccccc1Cn1c(C(C)C)nc2ccccc21	Kir21 inh -5.01
Cc1ccc(-c2noc(CCC(=O)NCCN3CCOCC3)n2)cc1	none
O=c1[nH]c(-[n+]2ccccc2)c(/C=N/NC([S-])=Nc2ccccc2)s1	none (no result: SR-BI DiI inh, SR-BI uptake up)
CCN(c1cccc(C)c1)S(=O)(=O)c1ccc(-c2cc(C)no2)s1	none
CC(OC(=O)c1ccc2c(=O)n3c(nc2c1)CCCCC3)C(=O)Nc1ccc(F)cc1Cl (stereo unspecified)	none
COc1ccc(C(c2nnnn2CS(=O)(=O)c2ccc(C)cc2)N2CCN(c3ncccn3)CC2)cc1 (stereo unspecified)	none
CCCNC(=O)CS(=O)(=O)Cc1nc(-c2cccc(OC)c2)oc1C	none
COc1ccc(Cc2nc(-c3ccc(-n4cccc4)cc3)no2)cc1	none
Cc1nc2ccccc2c(=O)n1NC(=O)Cc1ccccc1	none (no result: SR-BI DiI inh, Kir21 inh, TMEM16A act, SR-BI uptake up, TMEM16A inh)
CCOc1ccc(C(=O)Nc2ccc(N3CCN(C(C)=O)CC3)cc2)cc1[N+](=O)[O-]	SR-BI DiI inh 72
COc1cc(CNC2CCCC2)cc(OC)c1OC	none
CC1CCc2c(sc3nc(C4CC4)nc(N4CCN(C(=O)c5ccco5)CC4)c23)C1 (stereo unspecified)	TMEM16A inh 100
CCC1C(=O)CC(c2ccco2)NC1c1ccco1 (stereo unspecified)	none
COc1ccc(Cl)cc1NC(=O)CN(C)C(=O)Cc1ccsc1	none (no result: FID counter)
O=C(Cc1ccc(Cl)cc1)N1CCc2ccccc2C1	SR-BI uptake up 448.8 (no result: FID counter)
Cc1ccc(OCC(=O)NNC(=S)NC(=O)c2ccc(Br)o2)c(C)c1	TMEM16A inh 25
CCOc1ccc(Nc2cc(C)c3ccccc3n2)cc1	none (no result: TMEM16A act)
Nc1c(SCCC(=O)O)ccc2c1C(=O)c1ccccc1C2=O	TMEM16A act -5.3
CCNC(=S)NCc1ccc(Cl)cc1	TMEM16A act -9.6
COc1ccc(Br)cc1CNC(C)c1ccccc1 (stereo unspecified)	Kir21 inh -4.4
O=C(Nc1ccc(N2CCCC2)cc1)c1cccc(-c2cc3ccccc3oc2=O)c1	SR-BI DiI inh 90.0
COc1ccccc1CNCC(c1ccccc1)c1ccccc1	Kir21 inh -8.5
CC1=CC(=O)C(C(C)C)=C/C1=C(\c1cc(C(C)C)c(OP(=O)(O)O)cc1C)c1ccccc1C(=O)O	none
Cc1ccc(OCCn2cc(/C=C(\C#N)C(=O)NCC3CCCO3)c3ccccc32)cc1 (stereo unspecified)	none
CC(C)c1ccccc1OCCCN1CCCC1	none
O=C(NCc1ccccc1)C1CCCN(S(=O)(=O)c2ccc(Br)cc2)C1 (stereo unspecified)	none
CCOc1cc(/C=C(\C#N)C(=O)Nc2cccc(C(=O)O)c2)cc(Br)c1OC(=O)c1ccc(OC)cc1	Kir21 inh -5.35, TMEM16A inh 100
COc1cc(OC)cc(-c2c(C#Cc3ccsc3)c3cc(-c4ccc5cc[nH]c5c4)ccc3n2C)c1	SR-BI DiI inh 72.4 (no result: FID counter, Kir21 inh, TMEM16A inh)
COc1ccccc1CNC(=O)CN(C)Cc1ccc(SC)cc1	Kir21 inh -5.41 (no result: SR-BI DiI inh, SR-BI uptake up)
CC(=O)Nc1sc(C)c(C)c1C(=O)OCC(=O)N(Cc1ccccc1)C(C)C	none (no result: FID counter, Kir21 inh, TMEM16A inh)
COc1ccc(/C=N/NC(=O)c2ccc(Cl)cc2)cc1Cn1cc(Cl)cn1	none
CCOc1cc(CN2CCC(CO)(Cc3cccc(C(F)(F)F)c3)CC2)ccc1OC	none
CCCCOC(=O)N1CCOCCOCCOCC1	Kir21 inh -4.7
N#C/C(=C/c1ccc([N+](=O)[O-])cc1)C(=O)Nc1ccccc1O	none
CCOc1ccccc1NC(=O)c1cc(-c2cc(OC)c(OC)c(OC)c2)nc2ccccc12	SR-BI DiI inh 72
COc1ccc(-c2noc(CCC(=O)Nc3cccnc3)n2)cc1	none
O=S(=O)(Nc1nc2ccccc2nc1Nc1ccc2c(c1)OCO2)c1ccccc1	none
CCN(CC)CCNc1ccnc2cc(Cl)ccc12	FID counter 48
Cc1oc(C(C)(C)C)cc1C(=O)N1CCN(c2ncccc2C(F)(F)F)CC1	none
COc1ccc(CCNC(=O)CCNC(=O)N2CC(=O)Nc3ccccc32)cc1OC	none
O=C(Cn1nc(-c2ccccc2)ccc1=O)Nc1ccc(-n2cnnn2)cc1	SR-BI uptake up 116.2
CCCS(=O)(=O)Nc1ccc(Nc2c3ccccc3nc3ccccc23)c(OC)c1	SR-BI DiI inh 80 (no result: FID counter, Kir21 inh, TMEM16A inh)
CSc1ncccc1C(=O)OCC(=O)c1ccccc1	none
Cc1ccc(OCC(=O)N2CC(C)CC(C)C2)c([N+](=O)[O-])n1 (stereo unspecified)	none (no result: FID counter, Kir21 inh, TMEM16A inh)
O=C(NCC1CCCO1)c1ccc(F)c2ccccc12 (stereo unspecified)	none
CC(=O)Nc1ccc(NC(=O)C(C)OC(=O)CN2C(=O)C3CCCCC3C2=O)cc1 (stereo unspecified)	none (no result: FID counter, Kir21 inh, TMEM16A inh)
COc1ccc(N2CC(C(=O)NCCc3ccc(OC)c(OC)c3)CC2=O)cc1 (stereo unspecified)	none
